One block for each compound: values may come before it. Active and inactive are the calls of the source. No cut-off for these calls is given here.
How the values were obtained:
[1] = biological target: T1, Protein deacetylase HDAC6 (Homo sapiens, UniProt Q9UBN7); test: Inhibition of human recombinant HDAC6 using ZMAL (Z-(Ac)Lys-AMC) as fluorogenic substrate incubated for 120 mins by microplate reader assay
T1 sequence (Q9UBN7 whole entry): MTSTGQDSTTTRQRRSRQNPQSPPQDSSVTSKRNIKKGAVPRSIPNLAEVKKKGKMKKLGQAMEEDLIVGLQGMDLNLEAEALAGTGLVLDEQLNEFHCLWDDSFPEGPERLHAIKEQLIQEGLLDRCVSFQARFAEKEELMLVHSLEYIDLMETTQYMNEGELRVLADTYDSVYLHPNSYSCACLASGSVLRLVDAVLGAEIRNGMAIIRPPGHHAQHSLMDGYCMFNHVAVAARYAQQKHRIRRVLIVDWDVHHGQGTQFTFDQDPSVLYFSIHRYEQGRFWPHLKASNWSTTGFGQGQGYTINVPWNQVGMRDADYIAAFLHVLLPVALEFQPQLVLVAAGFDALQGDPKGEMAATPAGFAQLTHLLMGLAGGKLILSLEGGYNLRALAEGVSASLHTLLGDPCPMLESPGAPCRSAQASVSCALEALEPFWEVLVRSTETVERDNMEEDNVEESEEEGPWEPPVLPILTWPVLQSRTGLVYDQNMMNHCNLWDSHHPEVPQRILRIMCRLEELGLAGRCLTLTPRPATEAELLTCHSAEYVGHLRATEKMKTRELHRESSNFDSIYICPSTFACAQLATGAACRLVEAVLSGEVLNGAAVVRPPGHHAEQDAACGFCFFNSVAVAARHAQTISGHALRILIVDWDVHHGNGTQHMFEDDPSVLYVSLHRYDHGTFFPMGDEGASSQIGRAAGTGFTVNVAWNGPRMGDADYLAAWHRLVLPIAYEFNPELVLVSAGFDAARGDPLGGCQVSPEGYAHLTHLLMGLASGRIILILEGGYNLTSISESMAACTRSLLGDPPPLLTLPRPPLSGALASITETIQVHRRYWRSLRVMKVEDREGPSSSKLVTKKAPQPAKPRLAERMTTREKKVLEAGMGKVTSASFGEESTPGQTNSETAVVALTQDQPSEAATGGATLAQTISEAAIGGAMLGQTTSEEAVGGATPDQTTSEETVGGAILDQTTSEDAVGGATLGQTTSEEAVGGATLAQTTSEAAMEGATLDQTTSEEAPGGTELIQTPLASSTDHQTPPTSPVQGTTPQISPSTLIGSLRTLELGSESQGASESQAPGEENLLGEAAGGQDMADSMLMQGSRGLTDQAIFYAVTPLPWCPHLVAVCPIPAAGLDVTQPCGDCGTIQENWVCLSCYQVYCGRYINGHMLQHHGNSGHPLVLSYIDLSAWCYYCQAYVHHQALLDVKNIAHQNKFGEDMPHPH

Histone deacetylase 1 [2] = biological target: T2, Histone deacetylase 1 (Homo sapiens, UniProt Q13547); test: Inhibition of human recombinant HDAC1 using ZMAL (Z-(Ac)Lys-AMC) as fluorogenic substrate incubated for 120 mins by microplate reader assay
T2 sequence (Q13547 whole entry): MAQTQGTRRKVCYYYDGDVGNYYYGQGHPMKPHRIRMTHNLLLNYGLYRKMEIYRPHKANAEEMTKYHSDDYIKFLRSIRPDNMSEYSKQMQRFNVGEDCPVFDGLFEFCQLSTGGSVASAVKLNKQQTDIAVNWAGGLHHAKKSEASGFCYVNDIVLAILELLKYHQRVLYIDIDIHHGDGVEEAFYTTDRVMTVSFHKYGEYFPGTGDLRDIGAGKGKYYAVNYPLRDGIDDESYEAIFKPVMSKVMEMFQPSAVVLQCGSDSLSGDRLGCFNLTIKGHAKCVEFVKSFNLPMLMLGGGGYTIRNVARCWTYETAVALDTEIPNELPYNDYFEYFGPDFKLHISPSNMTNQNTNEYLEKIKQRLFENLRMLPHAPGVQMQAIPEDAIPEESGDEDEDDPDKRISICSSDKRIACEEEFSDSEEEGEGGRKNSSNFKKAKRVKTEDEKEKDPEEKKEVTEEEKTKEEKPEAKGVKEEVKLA

Histone deacetylase 1 [3] = biological target: T2, Histone deacetylase 1; test: Inhibition of HDAC1 in human U87 cells assessed as increase in acetylation of histone H3 at 5 uM incubated for 30 hrs by western blot analysis; format: cell-based
In short: (§1)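 Whole lysates (35 μg) and acid-extracted histones (2 μg) run on SDS-PAGE and blotted for acetylated tubulin or acetyl-histone H3; GAPDH or H4 as loading controls.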

[4] = biological target: T3, Protein deacetylase HDAC6 (Homo sapiens) (UniProt Q9UBN7); test: Inhibition of HDAC6 in human NB-4 cells assessed as increase in acetylation of alpha-tubulin at 5 uM incubated for 30 hrs by western blot analysis; format: cell-based; in short: as §1
T3 sequence (whole entry): T1 sequence (Q9UBN7 whole entry)

[5] = biological target: T3, Protein deacetylase HDAC6 (Homo sapiens); test: Inhibition of HDAC6 in human U87 cells assessed as increase in acetylation of alpha-tubulin at 5 uM incubated for 30 hrs by western blot analysis; format: cell-based; in short: as §1
Histone deacetylase 1 [6] = biological target: T2, Histone deacetylase 1; test: Inhibition of HDAC1 in human NB-4 cells assessed as increase in acetylation of histone H3 at 5 uM incubated for 30 hrs by western blot analysis; format: cell-based; in short: as §1
Homo sapiens = species: Homo sapiens; test: Inhibition of broncho-sphere formation in IPF patient derived human lung organoid assessed as inhibition of 3D organoid formation at 0.1 to 50 nM incubated for 14 days by Bright-field microscopy analysis; format: functional; conditions: dose 0.1-50 nM, time 14.0 day
In short: (§2)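 Airway basal cells from bronchial brushings of IPF patients, 10⁴ cells in Matrigel on transwell inserts with 1:1 BEGM/DMEM. Treated 14 days (1–50 nM per methods; 0.1–50 nM per legend), medium changed every 7 days.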

[7] = Inhibition of spheroid count in IPF patient derived human Airway basal cell incubated for 14 days by Bright-field microscopy analysis; format: functional, cell-based; in short: as §2
Airway basal cell [8] = test: Inhibition of cell proliferation in IPF patient derived human Airway basal cell at 20 to 50 nM incubated for 14 days by MTT assay; format: functional, cell-based; conditions: dose 20-50 nM, time 14.0 day
In short: (§3)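 IPF patient airway basal cell 3D organoid cultures (10⁴ cells in Matrigel, 1:1 BEGM/DMEM) treated 14 days at 1–50 nM, medium changed weekly. Proliferation read by colorimetric MTT on day 14. Mean ± SEM of triplicates, n=3; repeated-measures ANOVA/Friedman test. Reported IC50 is the mean of the count-based and MTT-based IC50s.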

[9] = Inhibition of cell proliferation in IPF patient derived human Airway basal cell incubated for 14 days by MTT assay; format: functional, cell-based; conditions: 336 h; in short: as §3
Airway basal cell [10] = test: Inhibition of spheroid count in IPF patient derived human Airway basal cell assessed as reduction in sphere count at 20 to 50 nM incubated for 14 days by Bright-field microscopy analysis; format: functional, cell-based; conditions: dose 20-50 nM, time 14.0 day; in short: as §2
Histone deacetylase 8 = biological target: T4, Histone deacetylase 8 (Homo sapiens, UniProt Q9BY41); test: Inhibition of human recombinant HDAC8 using FLUOR DE LYS fluorometric substrate pre-incubated for 15 mins and followed by substrate addition and measured after 60 mins by microplate reader assay
T4 sequence (Q9BY41 whole entry): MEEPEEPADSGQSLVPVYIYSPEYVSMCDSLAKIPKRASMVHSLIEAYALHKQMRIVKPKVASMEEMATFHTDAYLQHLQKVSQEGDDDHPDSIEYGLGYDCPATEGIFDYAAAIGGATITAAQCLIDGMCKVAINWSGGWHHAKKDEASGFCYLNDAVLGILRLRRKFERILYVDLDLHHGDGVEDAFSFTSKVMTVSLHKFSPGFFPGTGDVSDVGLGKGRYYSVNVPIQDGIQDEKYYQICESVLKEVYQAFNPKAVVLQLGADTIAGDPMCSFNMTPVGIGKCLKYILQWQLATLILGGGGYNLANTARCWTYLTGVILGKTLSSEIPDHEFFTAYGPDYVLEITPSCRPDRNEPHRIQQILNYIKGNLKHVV
In short: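 Recombinant human HDAC8 at 0.45 U/reaction with 0.5% DMSO; DMSO-only enzyme served as control. Enzyme preincubated 15 min with compound, then Fluor de Lys substrate added (50 μM final) for 1 h at 30 °C. Quenched with 2 μM TSA in Developer II for a further 1 h at 30 °C. Fluorescence read at ex 370/em 450 nm. IC50 from nonlinear dose-response fit.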

[11] = biological target: T3, Protein deacetylase HDAC6 (Homo sapiens); test: Inhibition of HDAC6 in human U2OS cells assessed as increase in acetylation of alpha-tubulin at 5 uM incubated for 30 hrs by western blot analysis; format: cell-based; in short: as §1
NIH3T3 [12] = test: Cytotoxicity in mouse NIH3T3 cells assessed as reduction in cell viability at 5 uM incubated for 24 hrs by neutral red uptake method based UV/visible spectrophotometer analysis; format: toxicity; conditions: nih3t3, 24 h
In short: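 NIH3T3 fibroblasts grown in DMEM with 10% FCS, L-glutamine/pen-strep and non-essential amino acids at 37 °C, 5% CO2. Monolayers exposed 24 h to compound diluted from a DMSO stock into medium. Neutral Red medium then added for 3 h at 37 °C. Dye extracted with acetic acid/ethanol desorb solution and absorbance read at 540 nm. Student's t-test, p<0.05.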

NIH3T3 [13] = test: Cytotoxicity in mouse NIH3T3 cells assessed as reduction in cell viability at 20 uM incubated for 24 hrs by neutral red uptake method based UV/visible spectrophotometer analysis; format: toxicity; conditions: nih3t3, 24 h
In short: (§4)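 NIH3T3 mouse fibroblasts grown in DMEM with 10% FCS, L-glutamine/pen-strep and non-essential amino acids (37 °C, 5% CO2). Exposed 24 h to compound diluted from a DMSO stock into medium. Viability measured by Neutral Red uptake: 3 h in NR medium, then acetic acid/ethanol desorb, absorbance at 540 nm. Student's t-test, p<0.05.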

NIH3T3 [14] = test: Cytotoxicity in mouse NIH3T3 cells assessed as reduction in cell viability at 1 uM incubated for 24 hrs by neutral red uptake method based UV/visible spectrophotometer analysis; format: toxicity; conditions: nih3t3, 24 h; in short: as §4
NIH3T3 [15] = test: Cytotoxicity in mouse NIH3T3 cells assessed as reduction in cell viability at 7.5 uM incubated for 24 hrs by neutral red uptake method based UV/visible spectrophotometer analysis; format: toxicity; conditions: nih3t3, 24 h; in short: as §4
NIH3T3 [16] = test: Cytotoxicity in mouse NIH3T3 cells assessed as reduction in cell viability at 2 uM incubated for 24 hrs by neutral red uptake method based UV/visible spectrophotometer analysis; format: toxicity; conditions: nih3t3, 24 h; in short: as §4

Compound: CC1(C)c2ccccc2N(Cc2ccc(C(=O)NO)cc2)[C@@H]1c1cccnc1
- IC50 [1]: 71.3 nM
- IC50 (Histone deacetylase 1 [2]): 3380 nM

Compound: CC1(C)c2ccccc2N(Cc2ccc(C(=O)NO)cc2)[C@H]1c1cccnc1
- IC50 [1]: 90.6 nM
- IC50 (Histone deacetylase 1 [2]): 16200 nM

- IC50 [1]: 811 nM
- IC50 (Histone deacetylase 1 [2]): 6320 nM
Compound: CC1(C)c2ccccc2N(Cc2ccc(C(=O)NO)s2)C1c1cccnc1 (racemic)

- IC50 [1]: 152 nM
- IC50 (Histone deacetylase 1 [2]): 8100 nM
Compound: CC(C)(C)OC(=O)N1CCC2(CC1)c1ccccc1N(Cc1ccc(C(=O)NO)cc1)C2c1cccnc1 (racemic)

- IC50 [1]: 166 nM
- IC50 (Histone deacetylase 1 [2]): 18700 nM
Compound: CC1(C)c2ccccc2N(Cc2ccc(C(=O)NO)cc2)C1c1ccccc1 (racemic)

Compound: CN1CCC2(CC1)c1ccccc1N(Cc1ccc(C(=O)NO)cc1)C2c1cccc(Cl)c1 (racemic)
- IC50 [1]: 111 nM
- IC50 (Histone deacetylase 1 [2]): 8100 nM

Compound: CN1CCC2(CC1)c1ccccc1N(Cc1ccc(C(=O)NO)cc1)C2c1ccc(F)cc1 (racemic)
- inhibition (Histone deacetylase 1 [3]): inactive
- inhibition [4]: Active
- IC50 [1]: 142 nM
- inhibition [5]: Active
- inhibition (Histone deacetylase 1 [6]): inactive
- IC50 (Histone deacetylase 1 [2]): 6160 nM

- IC50 [1]: 67.2 nM
- IC50 (Histone deacetylase 1 [2]): 5320 nM
Compound: COc1ccc2c(c1)C(C)(C)C(c1cccnc1)N2Cc1ccc(C(=O)NO)cc1 (racemic)

Compound: CN1CCC2(CC1)c1ccccc1N(Cc1ccc(C(=O)NO)cc1)C2c1ccccc1 (racemic)
- inhibition (Histone deacetylase 1 [3]): inactive
- inhibition [4]: Active
- IC50 [1]: 73.2 nM
- inhibition [5]: Active
- inhibition (Homo sapiens): Dose-Dependent Effect
- inhibition (Histone deacetylase 1 [6]): inactive
- IC50 [7]: 2.55 nM
- inhibition (Airway basal cell [8]): Active
- IC50 [9]: 0.154 nM
- IC50 (Histone deacetylase 1 [2]): 4290 nM
- inhibition (Airway basal cell [10]): Active

- IC50 [1]: 616 nM
- IC50 (Histone deacetylase 1 [2]): 1630 nM
Compound: CC1(C)c2ccccc2N(Cc2ccc(OCCCC(=O)NO)cc2)C1c1cccnc1 (racemic)

- IC50 (Histone deacetylase 8): 4640 nM
- inhibition (Histone deacetylase 1 [3]): inactive
- inhibition [4]: Active
- IC50 [1]: 61.1 nM
- inhibition [5]: Active
- inhibition [11]: Active
- inhibition (Histone deacetylase 1 [6]): inactive
- IC50 [7]: 4.35 nM
- IC50 (Histone deacetylase 1 [2]): 10800 nM
Compound: CC1(C)c2ccccc2N(Cc2ccc(C(=O)NO)cc2)C1c1ccncc1 (racemic)
- inhibition (Homo sapiens): Dose-Dependent Effect
- inhibition (Airway basal cell [8]): Active
- IC50 [9]: 4.97 nM
- inhibition (Airway basal cell [10]): Active

Compound: CN1CCC2(CC1)c1ccccc1N(Cc1ccc(C(=O)NO)cc1)C2c1cccnc1 (racemic)
- IC50 [1]: 112 nM
- IC50 (Histone deacetylase 1 [2]): 7600 nM

Compound: CN1CCC2(CC1)c1ccccc1N(Cc1ccc(C(=O)NO)cc1)C2c1ccc(Cl)cc1 (racemic)
- IC50 [1]: 165 nM
- IC50 (Histone deacetylase 1 [2]): 3650 nM

Compound: O=C(CCCCCCC(=O)Nc1ccccc1)NO [VORINOSTAT]
- Activity (NIH3T3 [12]): 31%
- Activity (NIH3T3 [13]): 7%
- Activity (NIH3T3 [14]): 83%
- Activity (NIH3T3 [15]): 22%
- Activity (NIH3T3 [16]): 62%

From ChEMBL document CHEMBL5226322, “Harnessing the Role of HDAC6 in Idiopathic Pulmonary Fibrosis: Design, Synthesis, Structural Analysis, and Biological Evaluation of Potent Inhibitors” (J Med Chem, 2021)
